# According to ChEMBL document CHEMBL4007401, “Lynamicin D an antimicrobial natural product affects splicing by inducing the expression of SR protein kinase 1” (2017):
# Calls of active or inactive are those of the source. The rule behind the calls is not given here.
# Experiments:
# [1] = Modulation of alternative splicing of SRp20 exons […] pre-mRNA (unknown origin) expressed in human T98G cells assessed as inclusion of exon-4 up to 20 uM after 24 hrs by ethidium bromide staining based agarose gel electrophoresis method; type: cell-based
# [2] = organism: Homo sapiens; test: Modulation of SRPK1 pre-mRNA splicing in human T98G cells assessed as increase in SRPK1 protein level at 10 to 30 uM after 24 hrs by Western blot method relative to control; type: cell-based
# How it was run: (§1)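 Lysis in 1% Triton X-100, 20 mM Hepes-KOH pH 7.5, 150 mM NaCl, 1 mM PMSF, 30 min on ice, needle-sheared, spun 13,000 g 15 min. Equal protein on 10% SDS-PAGE. Endogenous SRPK1 probed with mouse monoclonal anti-SRPK1, GAPDH as loading control, AP secondary with BCIP/NBT; SRPK1/GAPDH by densitometry.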
# [3] = system: A549; test: Modulation of SRPK1 pre-mRNA splicing in human A549 cells assessed as increase in SRPK1 pre-mRNA level at 10 to 30 uM after 24 hrs by RT-PCR method relative to control; type: cell-based
# How it was run: (§2)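 Total RNA from cells treated 24 h or control taken with TRIZOL. 1 µg reverse transcribed with random hexamers. SRPK1 amplified 27 cycles (95 °C 40 s, 66 °C 40 s, 72 °C 60 s); actin reference annealed at 60 °C. Products on 1% agarose, ethidium bromide. SRPK1/actin ratio by densitometry.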
# [4] = system: HeLa; test: Modulation of SRPK1 pre-mRNA splicing in human HeLa cells assessed as increase in SRPK1 pre-mRNA level at 10 to 30 uM after 24 hrs by RT-PCR method relative to control; type: cell-based; how it was run: as §2
# [5] = system: HeLa; test: Modulation of SRPK1 pre-mRNA splicing in human HeLa cells assessed as effect on intracellular localization of SRPK1 at 30 uM after 24 hrs by DAPI staining based immunofluorescence microscopic method; type: cell-based
# [6] = system: T98G; test: Cytotoxicity against human T98G cells assessed as cell viability at 30 uM after 48 hrs by MTT assay relative to control; type: functional; settings: read-out: Activity
# How it was run: (§3)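 Cells seeded at 10^4 per well, exposed 24 h later to lynamicin D (0-20 µM in methods; 30 µM stated in results) for 48 h. Then 4 h with 0.5 mg/ml MTT, crystals dissolved in 10% SDS in 0.01 N HCl, A570 read. Blanked against DMSO; medium-only cells = 100% viability. Means ±SE, three independent experiments.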
# [7] = system: A549; test: Cytotoxicity against human A549 cells assessed as cell viability at 30 uM after 48 hrs by MTT assay relative to control; type: functional; settings: A549, 48 h, read-out: Activity; how it was run: as §3
# [8] = system: HeLa; test: Modulation of alternative splicing of SMN2 exons 6 to 8 pre-mRNA (unknown origin) expressed in human HeLa cells assessed as inclusion of exon-7 up to 20 uM after 24 hrs by ethidium bromide staining based agarose gel electrophoresis method; type: cell-based
# How it was run: (§4)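 HeLa (2 x 10exp4) transfected with 0.5 µg pSMN2 (exons 6-8) or pSRp20 (exons 3-5), or 1 µg pSVIRB (rat insulin exons 1-3). After 4 h, medium replaced with lynamicin D (0-20 µM; results cite 10, 20, 30 µM) or DMSO. RNA at 24 h, 1 µg RT, 30 PCR cycles, annealing 60 °C (SRp20 55 °C). Agarose gels; upper/lower band ratio. Means ±SE, n=3.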
# [9] = organism: Rattus norvegicus; test: Modulation of constitutive splicing of rat insulin exons 1 to 3 pre-mRNA expressed in human T98G cells assessed as retention of introns up to 20 uM after 24 hrs by ethidium bromide staining based agarose gel electrophoresis method; type: cell-based
# [10] = system: A549; test: Modulation of constitutive splicing of rat insulin exons 1 to 3 pre-mRNA expressed in human A549 cells assessed as retention of introns up to 20 uM after 24 hrs by ethidium bromide staining based agarose gel electrophoresis method; type: cell-based
# [11] = system: HeLa; test: Modulation of constitutive splicing of rat insulin exons 1 to 3 pre-mRNA expressed in human HeLa cells assessed as retention of introns up to 20 uM after 24 hrs by ethidium bromide staining based agarose gel electrophoresis method; type: cell-based; how it was run: as §4
# [12] = organism: Homo sapiens; test: Modulation of SRPK1 pre-mRNA splicing in human T98G cells assessed as increase in SRPK1 pre-mRNA level at 10 to 30 uM after 24 hrs by RT-PCR method relative to control; type: cell-based; how it was run: as §2
# [13] = system: HeLa (Homo sapiens); test: Modulation of alternative splicing of SRp20 exons […] pre-mRNA (unknown origin) expressed in human HeLa cells assessed as inclusion of exon-4 up to 20 uM after 24 hrs by ethidium bromide staining based agarose gel electrophoresis method
# [14] = system: A549; test: Modulation of SRPK1 pre-mRNA splicing in human A549 cells assessed as increase in SRPK1 protein level at 10 to 30 uM after 24 hrs by Western blot method relative to control; type: cell-based; how it was run: as §1
# [15] = system: HeLa; test: Modulation of constitutive splicing of rat insulin exons 1 to 3 pre-mRNA expressed in human HeLa cells assessed as retention of introns up to 20 uM after 24 hrs by ethidium bromide staining based agarose gel electrophoresis method
# [16] = system: HeLa; test: Modulation of alternative splicing of SRp20 exons […] pre-mRNA (unknown origin) expressed in human HeLa cells assessed as inclusion of exon-4 up to 20 uM after 24 hrs by ethidium bromide staining based agarose gel electrophoresis method; type: cell-based; how it was run: as §4
# [17] = target: SRSF protein kinase 1 (Homo sapiens) (UniProt Q96SB4); test: Inhibition of GST-tagged SRPK1 (unknown origin) at 5 to 30 uM using GST-LBRNt (62 to 92 residues) as substrate by SDS-PAGE based autoradiography
# SRSF protein kinase 1 (Homo sapiens), sequence (Q96SB4 whole entry, the tested form may be a part): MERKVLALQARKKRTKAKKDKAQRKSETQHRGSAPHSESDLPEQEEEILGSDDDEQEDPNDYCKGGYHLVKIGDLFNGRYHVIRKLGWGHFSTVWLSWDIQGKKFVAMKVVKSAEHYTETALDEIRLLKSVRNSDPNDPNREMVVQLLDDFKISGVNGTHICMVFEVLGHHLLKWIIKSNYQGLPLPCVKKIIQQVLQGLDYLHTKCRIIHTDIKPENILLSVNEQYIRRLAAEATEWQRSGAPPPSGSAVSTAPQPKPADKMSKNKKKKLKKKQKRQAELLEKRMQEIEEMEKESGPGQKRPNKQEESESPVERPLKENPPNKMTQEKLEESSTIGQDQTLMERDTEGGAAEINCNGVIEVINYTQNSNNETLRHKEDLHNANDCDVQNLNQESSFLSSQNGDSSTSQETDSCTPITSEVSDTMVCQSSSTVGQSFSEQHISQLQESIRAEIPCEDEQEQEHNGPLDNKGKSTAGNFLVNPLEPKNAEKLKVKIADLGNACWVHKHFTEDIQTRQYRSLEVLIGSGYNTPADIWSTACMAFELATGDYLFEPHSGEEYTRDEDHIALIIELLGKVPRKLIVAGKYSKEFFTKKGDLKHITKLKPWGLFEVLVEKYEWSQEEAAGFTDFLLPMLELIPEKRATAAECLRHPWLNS
# How it was run: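 Radioactive kinase reaction, 25 µL: 12 mM Hepes pH 7.5, 10 mM MgCl2, 25 µM ATP, 0.5 µg recombinant GST-SRPK1, 1 µg GST-LBRNt(62-92) (LBR N-terminal RS-containing fragment) as substrate. Lynamicin D 0-30 µM or SRPIN340 5 µM. Products run on 12% SDS-PAGE, Coomassie-stained and autoradiographed; incorporation measured by excising bands and scintillation counting.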
# [18] = system: HeLa; test: Cytotoxicity against human HeLa cells assessed as cell viability at 30 uM after 48 hrs by MTT assay relative to control; type: functional; settings: read-out: Activity; how it was run: as §3
# [19] = system: HeLa; test: Modulation of SRPK1 pre-mRNA splicing in human HeLa cells assessed as increase in SRPK1 protein level at 10 to 30 uM after 24 hrs by Western blot method relative to control; type: cell-based; how it was run: as §1
smiles,measurement,setting,value
COC(=O)c1[nH]c(C(=O)OC)c(-c2c[nH]c3ccc(Cl)cc23)c1-c1c[nH]c2ccc(Cl)cc12 [LYNAMICIN D],Activity,[1],Active
same,Activity,[2],Active
same,Activity,[3],Active
same,fold change (FC),[4],3
same,Activity,[5],inactive
same,viability at 30 µM,[6],91%
same,viability at 30 µM,[7],88%
same,Activity,[8],Active
same,Activity,[9],Active
same,Activity,[10],Active
same,Activity,[11],Active
same,Activity,[12],Active
same,Activity,[13],Active
same,Activity,[14],Active
same,Activity,[15],Active
same,Activity,[16],Active
same,inhibition,[17],inactive
same,viability at 30 µM,[18],82%
same,fold change (FC),[19],1.9
